Data as given in PMC3449281 (Chemistry & biology, 2012).
Entries after “also recorded” stand apart in the source; their conditions may differ.

Legend:
[1] = biological target: purified firefly luciferase (FLuc) (Photinus pyralis, UniProt P08659); assay: Mode of inhibition; assay type: biochemical; conditions: IC50 shift with 1 mM D-LH2, 1 mM ATP or high CoASH
Outline: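 Purified P. pyralis FLuc was run in the standard luciferase assay (10 μM ATP and D-LH2, the KM levels). Test compounds were given as 12-point titrations, 57.5 μM to 0.3 nM final. One substrate was kept at KM and the other saturating (1 mM ATP or 1 mM D-luciferin), or 500 μM CoASH was added. Fold shift = IC50 at high substrate / IC50 at KM. There were three separate tests, each in duplicate.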

miR-21 FLuc assay = assay: miR-21 FLuc cell-based reporter gene assay; conditions: 48-hour incubation with compound
Outline: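 The cell-based reporter expresses wild-type FLuc and was optimized to detect increases in FLuc signal. Cells were exposed to test compound for 48 h. Unlike the read-through assay, there was no wash step before the detection reagent was added. Concentration–response curves were recorded.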

purified RLuc = biological target: T1, purified RLuc (Renilla reniformis, UniProt P27652); conditions: highest concentration tested = 57.5 μM
T1 sequence (P27652 1-311): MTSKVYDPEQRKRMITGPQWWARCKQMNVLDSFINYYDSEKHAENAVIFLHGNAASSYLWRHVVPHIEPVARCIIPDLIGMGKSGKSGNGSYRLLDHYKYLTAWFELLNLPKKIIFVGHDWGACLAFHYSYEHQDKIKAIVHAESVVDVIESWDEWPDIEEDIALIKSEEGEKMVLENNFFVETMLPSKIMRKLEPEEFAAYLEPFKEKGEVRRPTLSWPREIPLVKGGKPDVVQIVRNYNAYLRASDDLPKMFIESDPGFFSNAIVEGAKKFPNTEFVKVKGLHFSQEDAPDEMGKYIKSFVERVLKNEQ

Sequence of purified firefly luciferase (FLuc) (P08659 whole entry): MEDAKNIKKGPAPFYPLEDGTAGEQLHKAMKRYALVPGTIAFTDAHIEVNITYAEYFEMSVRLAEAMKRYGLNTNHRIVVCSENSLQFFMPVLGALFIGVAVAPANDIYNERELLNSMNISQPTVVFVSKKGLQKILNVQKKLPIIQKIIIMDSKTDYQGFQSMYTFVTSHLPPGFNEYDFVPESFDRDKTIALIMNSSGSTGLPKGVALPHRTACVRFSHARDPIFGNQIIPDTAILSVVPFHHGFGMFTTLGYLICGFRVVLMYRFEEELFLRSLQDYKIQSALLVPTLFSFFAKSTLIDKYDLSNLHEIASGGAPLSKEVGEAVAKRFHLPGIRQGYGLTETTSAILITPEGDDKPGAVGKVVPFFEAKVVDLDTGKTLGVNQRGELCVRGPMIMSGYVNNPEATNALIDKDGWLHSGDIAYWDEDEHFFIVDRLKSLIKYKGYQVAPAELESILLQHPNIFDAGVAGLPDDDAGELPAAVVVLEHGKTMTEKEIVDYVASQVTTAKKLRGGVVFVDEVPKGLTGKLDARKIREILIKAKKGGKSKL

| SMILES | Mode of inhibition (substrate competition) [1] | Activity in RLuc assay (purified RLuc) | other results |
| --- | --- | --- | --- |
| Cn1c(NN=Cc2cc3ccccc3nc2Cl)nc2ccccc21 [CID:4216593] | competitive with both D-LH2 and ATP; also recorded: significantly reduced by either ATP or D-LH2 |  |  |
| COc1ccc(-c2nc3ccccc3s2)cc1O [CID: 976322] | ATP was found to enhance inhibitor binding |  |  |
| CC(C)(C)C(=O)Nc1ccc(-c2nc3ccccc3s2)cc1 [CID: 16015828] |  |  | Effect on FLuc signal in cell-based miR-21 assay (miR-21 FLuc assay): strong activation |
| CC(=NNC(=O)c1ccccc1NC(=O)c1ccc(Cl)cc1)c1ccncc1 [CID: 16193026] | only ATP |  |  |
| O=C(Nc1ccccc1C(=O)O)c1cccc(S(=O)(=O)Nc2ccc(Br)cc2)c1 [compound 1087370] |  | RLuc-active |  |
| O=C(Nc1ccccc1C(=O)O)c1cc(S(=O)(=O)Nc2cccc(F)c2)ccc1Cl [compound 1105141] |  | RLuc-active |  |
